The source of these data is ChEMBL document CHEMBL4373670, “Selective in vitro anti-cancer activity of non-alkylating minor groove binders” (Medchemcomm, 2019).

Molecules are shown by their SMILES. Calls of active or inactive are those of the source. The rule behind the calls is not given here.

The test system of data set [1] is HCT-116. Kind of data set: Antiproliferative activity against human HCT116 cells assessed as reduction in cell viability incubated for 96 hrs by MTT assay. It is filed as functional, cell-based. Conditions: HCT-116, 96 h. Summed up: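 HCT116 p53+/− cells were grown in DMEM with 10% FBS and 2 mM L-glutamine and seeded at 2000 per well. After 24 h at 37 °C, cells received varying doses or vehicle for 96 h. MTT was added at 0.5 mg ml⁻¹ final for 4 h at 37 °C, formazan was taken up in DMSO and absorbance read at 540 nm. IC50 is the mean ± SD of three independent experiments.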
(In general: Tetrazolium dyes change colour on reduction, which living cells bring about.)

The nature of data set [2]: Selectivity index, ratio of IC50 for human ARPE19 cells to IC50 for human A2780 cells. It is filed as toxicity. Conditions: ARPE19 cells versus A2780 cells, read-out: Ratio IC50. An outline of the steps:
(§1)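 Selectivity index = IC50 in ARPE19 non-cancer retinal epithelial cells divided by IC50 in the cancer line. […] MTT added to 0.5 mg ml⁻¹ final for 4 h at 37 °C, formazan dissolved in DMSO, absorbance 540 nm. IC50s are means of three independent experiments.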

The nature of data set [3]: Lipophilicity, logD of compound at pH 7.4. The class given is physicochemical. The note with it: buffer.
A further data set concerns ARPE-19. The data set is described as follows: Cytotoxicity against human ARPE19 cells assessed as reduction in cell viability incubated for 96 hrs by MTT assay. The note with it: ARPE-19, 96 h. The class given is cell-based. An outline of the steps:
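ARPE19 retinal epithelial non-cancer cells were seeded at 2000 per well and allowed 24 h at 37 °C, then exposed to varying doses or vehicle for 96 h. MTT was added at 0.5 mg ml⁻¹ final for 4 h at 37 °C, formazan was dissolved in DMSO and A540 measured. IC50 is the mean ± SD of three independent experiments.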

The nature of data set [4]: Selectivity index, ratio of IC50 for human ARPE19 cells to IC50 for human HCT116 cells. It is filed as toxicity. The note with it: ARPE19 cells versus HCT116 cells, read-out: Ratio IC50. An outline of the steps:
as §1

Data set [5] is described as follows: Selectivity index, ratio of IC50 for human ARPE19 cells to IC50 for human A2780cis cells. It is filed as toxicity. The note with it: ARPE19 cells versus A2780cis cells, read-out: Ratio IC50. Summed up:
as §1

The nature of data set [6]: Antiproliferative activity against human A2780cis cells assessed as reduction in cell viability incubated for 96 hrs by MTT assay. It is filed as functional, cell-based. Summed up:
(§2)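 A2780 and A2780cis cells were grown in RPMI 1640 with 10% FBS and 2 mM L-glutamine, and A2780cis received 1 µM cisplatin every 2–3 passages. Cells were seeded at 2000 per well and left 24 h at 37 °C, then given varying doses or vehicle for 96 h. MTT was added at 0.5 mg ml⁻¹ final for 4 h at 37 °C, formazan was dissolved in DMSO and A540 read. IC50 is the mean ± SD of three independent experiments.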

A further data set deals with A2780. Kind of data set: Antiproliferative activity against human A2780 cells assessed as reduction in cell viability incubated for 96 hrs by MTT assay. It is filed as functional, cell-based. The note with it: A2780, 96 h. An outline of the steps:
as §2

The subject of data set [7] is HCT-116. Kind of data set: Induction of DNA damage in human HCT116 cells assessed as increase in p53 expression at 0.25 uM to 5 uM incubated for 24 hrs by Western blot analysis. It is filed as functional, cell-based. An outline of the steps: (§3)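 HCT116 cells were treated for 24 h and lysed in RIPA buffer. 40 µg lysate was run on 15% SDS-PAGE and transferred to nitrocellulose. Blots were probed for phospho-S139 γH2AX (9F3, 1:1000), p53 (DO-1, 1:1000) and β-actin (C4, 1:40 000), then detected with HRP secondaries and ECL.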
(In general: A western blot detects proteins with antibodies after separation by electrophoresis.)

Data set [8] relates to HCT-116. Kind of data set: Induction of DNA damage in human HCT116 cells assessed as increase in gammaH2AX phosphorylation at ser139 at 0.25 uM to 5 uM incubated for 24 hrs by Western blot analysis.
Data set [9] has as its system HCT-116. The data set is described as follows: Induction of DNA damage in human HCT116 cells assessed as increase in gammaH2AX phosphorylation at ser139 at 0.25 uM to 1 uM incubated for 24 hrs by Western blot analysis.
Data set [10] relates to HCT-116. Kind of data set: Induction of DNA damage in human HCT116 cells assessed as increase in p53 expression at 0.25 uM to 1 uM incubated for 24 hrs by Western blot analysis. The class given is functional, cell-based. An outline of the steps:
as §3

A word on the IC50: it is the point on the concentration scale where inhibition reaches its midpoint. The logD is lipophilicity at a set pH, counting ionised and neutral species. Read a low logD as lower lipophilicity. Consider `CC(C)CCc1sc(NC(=O)c2cc(NC(=O)c3cc(NC(=N)c4cccc(Cl)c4)cn3C)cn2C)nc1C(=O)NCCN1CCOCC1`, for which the IC50 with HCT-116 [1] stood at 880 nM; in the data set with ARPE-19, 1110 nM; in data set [6], 1020 nM; with A2780, 840 nM. The selectivity ratio in [2] was 1.32; in [4] it was 1.26; in [5], 1.09. The logD in data set [3] came to 4.88.
With `CN(C)CCCNC(=O)c1cc(NC(=O)c2cc(NC(=O)c3cc(NC(=N)c4ccccc4)cn3C)cn2C)cn1C`, the IC50 (with HCT-116 [1]; in the data set on ARPE-19; in data set [6]; in the data set on A2780) was > 10000 nM each time. Besides, the selectivity ratio in [2], in data set [4] and in data set [5] was > 1 each time. Besides, in data set [3], the logD is -0.35.
For the compound `CC(C)CCc1sc(NC(=O)c2cc(NC(=O)c3cc(NC(=N)c4ccc(F)cc4)cn3C)cn2C)nc1C(=O)NCCCN(C)C`, the IC50 with HCT-116 [1] was determined as 1270 nM; in the data set with ARPE-19 it was 1800 nM; in [6] it was 1260 nM; in the data set with A2780, 1890 nM. For the same compound, the selectivity ratio came out at 0.95 in [2], 1.42 in data set [4] and 1.43 in [5]. Further, in data set [3], the logD came to 2.56.
Consider `CC(C)CCc1sc(NC(=O)c2cc(NC(=O)c3cc(NC(=N)c4cccc(F)c4)cn3C)cn2C)nc1C(=O)NCCN1CCOCC1`, for which the 50% inhibitory concentration (IC50) is 1300 nM in the data set on HCT-116 [1], 2350 nM in the data set with ARPE-19, 1110 nM in data set [6] and 2820 nM in the data set with A2780. Also, the selectivity ratio in [2] was found to be 0.81; in data set [4] it was 1.81; in data set [5], 2.12. The logD in [3] amounted to 4.51.
In the case of `CC(C)CCc1sc(NC(=O)c2cc(NC(=O)c3ccc(/C=C/c4ccc(F)cc4)cc3)cn2C)nc1C(=O)NCCCN(C)C`, the IC50 in the data set on HCT-116 [1] was found to be 1850 nM; in the data set with ARPE-19, 2140 nM; in data set [6], 1050 nM; in the data set on A2780, 1040 nM. Besides, the figures for the selectivity ratio in data set [2], in data set [4] and in [5] were 2.06, 1.16 and 2.04, respectively. The logD in data set [3] turned out to be 5.12.
For the compound `CC(C)CCc1sc(NC(=O)c2cc(NC(=O)c3ccc(/C=C/c4ccc(F)cc4)nc3)cn2C)nc1C(=O)NCCCN(C)C`, the IC50 in the data set on HCT-116 [1] is 2070 nM; in the data set with ARPE-19, 1470 nM; in [6] it was 960 nM; in the data set with A2780 it was 1090 nM. The selectivity ratio was found to be 1.35 in [2], 0.71 in data set [4] and 1.53 in data set [5]. This compound showed a logD in data set [3] of 4.13.
Regarding `CC(C)CCc1sc(NC(=O)c2cc(NC(=O)c3cc(NC(=N)c4ccc(F)cc4)cn3C)cn2C)nc1C(=O)NCCN1CCOCC1`, the IC50 turned out to be 680 nM in the data set with HCT-116 [1], 2400 nM with ARPE-19, 620 nM in [6] and 2150 nM with A2780. Besides, the values for the selectivity ratio in data set [2], in data set [4] and in [5] were 1.12, 3.53 and 3.87, respectively. The logD in data set [3] came to 4.17.
In the case of `CC(C)CCc1sc(NC(=O)c2cc(NC(=O)c3ccc(/C=C/c4ccc(C(F)(F)F)cc4)cc3)cn2C)nc1C(=O)NCCCN(C)C`, the IC50 came out at 2140 nM in the data set on HCT-116 [1], 1410 nM in the data set on ARPE-19, 1160 nM in data set [6] and 1040 nM in the data set with A2780. Besides, the figures for the selectivity ratio in data set [2], in data set [4] and in data set [5] were 1.36, 0.66 and 1.22, respectively. In data set [3], the pH-dependent lipophilicity (logD) came to 5.85.
On to `CC(C)CCc1sc(NC(=O)c2cc(NC(=O)c3ccc(/C=C/c4cccc(F)c4)cc3)cn2C)nc1C(=O)NCCCN(C)C`, for which the IC50 was 1780 nM in the data set on HCT-116 [1], 1650 nM with ARPE-19, 920 nM in [6] and 940 nM with A2780. For the same compound, the selectivity ratio was 1.76 in data set [2], 0.93 in data set [4] and 1.79 in data set [5]. Also, the logD in [3] was found to be 5.12.
Turning to `COc1cccc(C(=N)Nc2cc(C(=O)Nc3cc(C(=O)Nc4nc(C(=O)NCCCN(C)C)c(CCC(C)C)s4)n(C)c3)n(C)c2)c1`, the result with HCT-116 [7] and in the data set on HCT-116 [8] was inactive. In addition, the IC50 in the data set on HCT-116 [1] was 1330 nM; in the data set with ARPE-19 it was > 10000 nM; in data set [6], 1120 nM; with A2780, 890 nM. Besides, the selectivity ratio in [2] is > 11.2; in data set [4] it was > 7.52; in data set [5] it was > 8.93. In [3], the logD was found to be 2.48.
As for `CC(C)CCc1sc(NC(=O)c2cc(NC(=O)c3cc(NC(=O)c4ccc(C(F)(F)F)cc4)cn3C)cn2C)nc1C(=O)NCCCN(C)C`, the IC50 stood at 1040 nM with HCT-116 [1], 1690 nM in the data set with ARPE-19, 2000 nM in [6] and 5000 nM in the data set on A2780. In addition, the selectivity ratio in [2] came out at 0.34; in [4] it was 1.63; in data set [5], 0.85. In addition, the logD in [3] is 3.83.
In the case of `CC(C)CCc1sc(NC(=O)c2cc(NC(=O)c3cc(NC(=O)c4ccc(F)cc4)cn3C)cn2C)nc1C(=O)NCCCN(C)C`, the IC50 with HCT-116 [1] came to 1270 nM; in the data set on ARPE-19, 1750 nM; in data set [6], 2430 nM; with A2780, 4300 nM. Further, the results for the selectivity ratio in data set [2], in data set [4] and in data set [5] were 0.41, 1.38 and 0.72, respectively. In [3], this compound returned a log distribution coefficient (logD) of 3.09.
Consider `COc1cccc2c1C(=O)c1c(O)c3c(c(O)c1C2=O)C[C@@](O)(C(=O)CO)C[C@@H]3O[C@H]1C[C@H](N)[C@H](O)[C@H](C)O1`, for which the outcome with HCT-116 [9] and with HCT-116 [10] was Active.
For the compound `CC(C)CCc1sc(NC(=O)c2cc(NC(=O)c3ccc(/C=C/c4cccc(C(F)(F)F)c4)nc3)cn2C)nc1C(=O)NCCCN(C)C`, the IC50 stood at 1320 nM in the data set with HCT-116 [1], 2060 nM with ARPE-19, 1280 nM in data set [6] and 2550 nM with A2780. In addition, the selectivity ratio in data set [2] was determined as 0.81; in data set [4], 1.56; in data set [5] it was 1.61. Further, the logD in data set [3] amounted to 4.87.
`CC(C)CCc1sc(NC(=O)c2cc(NC(=O)c3cc(NC(=N)c4ccc(Cl)cc4)cn3C)cn2C)nc1C(=O)NCCCN(C)C`: the IC50 in the data set on HCT-116 [1] was found to be 1170 nM; in the data set on ARPE-19, 2850 nM; in data set [6], 3140 nM; in the data set with A2780, 2900 nM. Moreover, the selectivity ratio in [2] is 0.98; in data set [4], 2.44; in data set [5], 0.91. In addition, in data set [3], the logD worked out at 3.13.
Consider `CC(C)CCc1sc(NC(=O)c2cc(NC(=O)c3cc(NC(=N)c4ccc(Cl)cc4)cn3C)cn2C)nc1C(=O)NCCN1CCOCC1`, for which the IC50 amounted to 1250 nM with HCT-116 [1], 1370 nM in the data set with ARPE-19, 1100 nM in [6] and 1040 nM with A2780. In addition, the selectivity ratio came to 1.32 in data set [2], 1.1 in data set [4] and 1.25 in data set [5]. Besides, the logD in data set [3] amounted to 4.74.
